Experimental data reported in ChEMBL document CHEMBL4732157, “A theranostic probe of indoleamine 2,3-dioxygenase 1 (IDO1) for small molecule cancer immunotherapy” (Eur J Med Chem, 2021).
The source made the active and inactive calls. The rule behind the calls is not given here.

Assays:
[1] = Toxicity in BALB/c mouse implanted with mouse CT26 cells assessed as loss of body weight at 100 mg/kg, po administered daily for 12 days measured every other day during compound dosing; format: organism-based; details: in vivo, 288 h, time 12 day
Summary of the method: (§1)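 Female Balb/c mice, 4–5 weeks old, were inoculated subcutaneously in the right forelimb with 5 × 10⁵ log-phase CT26 cells in RPMI. Once tumors reached about 50 mm³, mice were randomized (n = 5 per group) and dosed orally at 100 mg/kg daily. Tumor length, width and body weight were recorded every other day, with V = ½ab². Mice were sacrificed when control tumors approached 2000 mm³. TGI = (Vcontrol − Vcompound)/Vcontrol at the last day. Data are mean ± SEM; Student's t-test.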

Homo sapiens = species on record: Homo sapiens; assay: Binding affinity to chymotrypsin (unknown origin) assessed as change in fluorescence intensity at 10 uM measured after 60 mins by fluorescence assay
Summary of the method: (§2)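 Selectivity panel: probe was incubated with each enzyme or biomolecule in 10 mM PBS, pH 7.4, containing 1% DMSO, for 60 min at room temperature. Fluorescence intensity was read at 532 nm with excitation at 465 nm.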

CT26 [2] = assay: Cytotoxicity against mouse CT26 cells assessed as reduction in cell viability measured after 72 hrs by CCK8 assay; format: cell-based; details: CT26, 72 h
Summary of the method: (§3)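 Log-phase HeLa or CT26 cells were seeded at 6 × 10³ per well and grown 24 h at 37 °C, 5% CO₂. Cells were treated with a concentration series in triplicate for 72 h. Medium was then replaced with medium containing 10% CCK8 and incubated a further 40 min.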

[3] = molecular target: T1, Indoleamine 2,3-dioxygenase 1 (Homo sapiens, UniProt P14902); assay: Inhibition of IDO1 in IFNgamma-stimulated human HeLa cells using tryptophan as substrate measured after 48 hrs
Target sequence in this assay (P14902 whole entry): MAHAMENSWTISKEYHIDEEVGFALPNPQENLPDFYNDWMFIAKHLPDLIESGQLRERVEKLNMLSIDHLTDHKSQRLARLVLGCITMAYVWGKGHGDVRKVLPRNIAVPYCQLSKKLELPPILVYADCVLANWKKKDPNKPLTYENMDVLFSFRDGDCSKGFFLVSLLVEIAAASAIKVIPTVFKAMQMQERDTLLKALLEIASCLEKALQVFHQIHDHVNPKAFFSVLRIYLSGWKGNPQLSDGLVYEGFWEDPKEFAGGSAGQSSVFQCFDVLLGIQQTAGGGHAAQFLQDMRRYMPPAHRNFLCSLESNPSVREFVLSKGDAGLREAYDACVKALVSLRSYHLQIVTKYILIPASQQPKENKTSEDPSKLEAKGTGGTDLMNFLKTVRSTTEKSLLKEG

CT26 [4] = assay: Antitumor activity against mouse CT26 cells implanted in BALB/c mouse assessed as tumor growth inhibition at 100 mg/kg, po administered daily for 12 days relative to control; format: functional; details: 288 h, time 12 day, read-out: TGI; summary of the method: as §1
Escherichia coli = assay: Binding affinity to Escherichia coli beta-galactosidase assessed as change in fluorescence intensity at 10 uM measured after 60 mins by fluorescence assay; summary of the method: as §2
[5] = Binding affinity to GSH assessed as change in fluorescence intensity at 10 uM measured after 60 mins by fluorescence assay; summary of the method: as §2
[6] = molecular target: T1, Indoleamine 2,3-dioxygenase 1; assay: Binding affinity to IDO1 in IFNgamma-stimulated human HeLa cells at 5 nM measured after 5 mins in presence of IDO1 inhibitor epacadostat by Hoechst staining based confocal fluorescence imaging analysis
Summary of the method: (§4)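 Living HeLa cells, either unstimulated or stimulated with IFN-γ (50 ng/mL, 12 h), were stained with Hoechst for 20 min and then with probe for 5 min before confocal imaging in the green channel.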
Target sequence in this assay (P14902 whole entry, looked up): as the sequence (P14902 whole entry) above

Bos taurus = species on record: Bos taurus; assay: Binding affinity to bovine hemoglobin assessed as change in fluorescence intensity at 10 uM measured after 60 mins by fluorescence assay; summary of the method: as §2
Trypsin (Homo sapiens) = Trypsin (Homo sapiens) (UniProt P07477+P07478+P35030); assay: Binding affinity to trypsin (unknown origin) assessed as change in fluorescence intensity at 10 uM measured after 60 mins by fluorescence assay; format: protein assay; summary of the method: as §2
Albumin [7] = molecular target: Albumin (Homo sapiens, UniProt P02768); assay: Binding affinity to human serum albumin assessed as change in fluorescence intensity at 10 uM measured after 60 mins by fluorescence assay; format: ADME; details: isolated protein, 1 h; summary of the method: as §2
[8] = molecular target: T1, Indoleamine 2,3-dioxygenase 1; assay: Inhibition of recombinant human IDO1 expressed in Escherichia coli BL21 (DE3) using tryptophan as substrate
Target sequence in this assay (P14902 whole entry): as above

[9] = molecular target: T1, Indoleamine 2,3-dioxygenase 1; assay: Binding affinity to recombinant human IDO1 expressed in Escherichia coli BL21 (DE3) assessed as increase in fluorescence intensity at 10 uM measured after 60 mins by fluorescence assay relative to control
Summary of the method: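 Human IDO1 was expressed in E. coli BL21(DE3), induced with 0.4 mM IPTG at OD600 0.6 for 18 h at 18 °C, then purified on Ni column (0–250 mM imidazole gradient) and gel filtration. Probe was titrated with increasing IDO1 in 10 mM PBS, pH 7.4, 1% DMSO, for 60 min at room temperature. Fluorescence: excitation 465 nm, emission 532 nm. Detection limit was taken at signal-to-noise ratio 3.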
Target sequence in this assay (P14902 whole entry, looked up): as the sequence (P14902 whole entry) above

HeLa = assay: Cytotoxicity against human HeLa cells assessed as reduction in cell viability measured after 72 hrs by CCK8 assay; format: cell-based; summary of the method: as §3
Albumin [10] = molecular target: Albumin (Bos taurus, UniProt P02769); assay: Binding affinity to bovine serum albumin assessed as change in fluorescence intensity at 10 uM measured after 60 mins by fluorescence assay; format: ADME; details: cattle, isolated protein, 1 h; summary of the method: as §2
[11] = Drug uptake in human HeLa cells at 5 nM measured after 5 mins by Hoechst staining based confocal fluorescence imaging analysis; format: ADME, cell-based; details: 0.005 µM; summary of the method: as §4
Aspergillus oryzae = assay: Binding affinity to oryzae beta-galactosidase assessed as change in fluorescence intensity at 10 uM measured after 60 mins by fluorescence assay; summary of the method: as §2
[12] = molecular target: T1, Indoleamine 2,3-dioxygenase 1; assay: Binding affinity to IDO1 in IFNgamma-stimulated human HeLa cells at 5 nM measured after 5 mins by Hoechst staining based confocal fluorescence imaging analysis; summary of the method: as §4
Target sequence in this assay (P14902 whole entry, looked up): as the sequence (P14902 whole entry) above

[13] = molecular target: T1, Indoleamine 2,3-dioxygenase 1; assay: Binding affinity to IDO1 in IFNgamma-stimulated human HeLa cells at 3.5 nM measured after 5 mins by Hoechst staining based confocal fluorescence imaging analysis; summary of the method: as §4
Target sequence in this assay (P14902 whole entry, looked up): as the sequence (P14902 whole entry) above

[14] = Drug uptake in human HeLa cells at 3.5 nM measured after 5 mins by Hoechst staining based confocal fluorescence imaging analysis; format: ADME, cell-based; details: 0.0035 µM; summary of the method: as §4
[15] = molecular target: T1, Indoleamine 2,3-dioxygenase 1; assay: Binding affinity to IDO1 in IFNgamma-stimulated human HeLa cells at 3.5 nM measured after 5 mins in presence of IDO1 inhibitor epacadostat by Hoechst staining based confocal fluorescence imaging analysis; summary of the method: as §4
Target sequence in this assay (P14902 whole entry, looked up): as the sequence (P14902 whole entry) above

Sequence of Albumin (Bos taurus, UniProt P02769) (P02769 whole entry): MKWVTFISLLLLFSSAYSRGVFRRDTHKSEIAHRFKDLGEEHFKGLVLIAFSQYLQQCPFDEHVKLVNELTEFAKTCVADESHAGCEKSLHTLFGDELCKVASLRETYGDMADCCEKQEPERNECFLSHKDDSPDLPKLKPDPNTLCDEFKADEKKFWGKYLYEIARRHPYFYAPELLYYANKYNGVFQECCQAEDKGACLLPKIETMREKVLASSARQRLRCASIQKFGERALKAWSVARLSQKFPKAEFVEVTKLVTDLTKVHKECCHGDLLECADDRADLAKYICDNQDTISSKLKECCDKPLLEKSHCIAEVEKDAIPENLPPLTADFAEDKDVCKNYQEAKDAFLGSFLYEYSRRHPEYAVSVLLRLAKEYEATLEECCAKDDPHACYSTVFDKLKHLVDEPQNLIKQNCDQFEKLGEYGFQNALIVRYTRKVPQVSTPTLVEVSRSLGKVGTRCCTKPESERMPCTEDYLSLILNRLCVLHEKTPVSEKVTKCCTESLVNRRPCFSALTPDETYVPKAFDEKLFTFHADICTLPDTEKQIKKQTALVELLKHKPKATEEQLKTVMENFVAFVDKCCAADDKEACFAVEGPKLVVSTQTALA
Sequence of Albumin (Homo sapiens, UniProt P02768) (P02768 whole entry): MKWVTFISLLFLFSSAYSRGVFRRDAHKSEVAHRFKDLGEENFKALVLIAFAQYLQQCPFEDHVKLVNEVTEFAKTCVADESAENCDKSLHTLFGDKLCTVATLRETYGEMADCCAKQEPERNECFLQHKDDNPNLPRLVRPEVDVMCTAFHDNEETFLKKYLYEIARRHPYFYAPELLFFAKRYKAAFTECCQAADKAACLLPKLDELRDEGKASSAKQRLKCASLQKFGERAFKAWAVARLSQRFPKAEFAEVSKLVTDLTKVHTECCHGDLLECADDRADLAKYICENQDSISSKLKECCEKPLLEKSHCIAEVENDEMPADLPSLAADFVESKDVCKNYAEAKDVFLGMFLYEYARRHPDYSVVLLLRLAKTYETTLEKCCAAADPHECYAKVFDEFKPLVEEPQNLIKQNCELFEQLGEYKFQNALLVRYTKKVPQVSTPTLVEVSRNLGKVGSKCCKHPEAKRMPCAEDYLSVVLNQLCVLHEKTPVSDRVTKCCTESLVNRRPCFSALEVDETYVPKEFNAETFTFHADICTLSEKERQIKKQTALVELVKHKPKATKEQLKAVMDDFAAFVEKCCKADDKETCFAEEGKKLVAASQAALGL

| Structure (SMILES) | Activity (Homo sapiens) | IC50 (CT26 [2]) [nM] | IC50 [3] [nM] | inhibition in vivo at 100 mg/kg (CT26 [4]) [%] | Activity (Escherichia coli) | Activity [5] | Activity (Bos taurus) | Activity (Trypsin (Homo sapiens)) | Activity (Albumin [7]) | IC50 [8] [nM] | IC50 (HeLa) [nM] | Activity (Albumin [10]) | Activity (Aspergillus oryzae) | Activity [12] | Activity [9] | further results |
| --- | --- | --- | --- | --- | --- | --- | --- | --- | --- | --- | --- | --- | --- | --- | --- | --- |
| O=C(CCNc1ccc([N+](=O)[O-])c2nonc12)NCCNc1nonc1/C(=N/O)Nc1ccc(F)c(Br)c1 | inactive | > 100000 | 10 | 46 | inactive | inactive | inactive | inactive | Not Active | 12 | > 100000 | Not Active | inactive | Active | – | Activity [1]: Non-Toxic; Activity [6]: inactive; fold change (FC) [9]: 5; Drug uptake [11]: Not Active |
| O=[N+]([O-])c1ccc(NCCNc2nonc2/C(=N/O)Nc2ccc(F)c(Br)c2)c2nonc12 | inactive | > 100000 | 15 | – | inactive | inactive | inactive | inactive | Not Active | 28 | > 100000 | Not Active | inactive | – | Active | Activity [13]: Active; Drug uptake [14]: Not Active; Activity [15]: inactive |
| NS(=O)(=O)NCCNc1nonc1/C(=N/O)Nc1ccc(F)c(Br)c1 [EPACADOSTAT] | – | > 100000 | – | 49 | – | – | – | – | – | – | > 100000 | – | – | – | – | – |
| O=C(CNc1ccc([N+](=O)[O-])c2nonc12)NCCNc1nonc1/C(=N/O)Nc1ccc(F)c(Br)c1 | inactive | > 100000 | > 5000 | – | inactive | inactive | inactive | inactive | Not Active | 1320 | > 100000 | Not Active | inactive | inactive | inactive | – |
